Laboratory results taken from ChEMBL document CHEMBL1806466, “2-Amino-4-methyl-5-phenylethyl substituted-7-N-benzyl-pyrrolo[2,3-d]pyrimidines as novel antitumor antimitotic agents that also reverse tumor resistance” (Bioorg Med Chem, 2011).
The source made the active and inactive calls. The calls are words filed in the database; no cut-off is given here.

What was measured:
[1] = tested on: MDA-MB-468; assay: Antitumor activity against human MDA-MB-468 cells after 48 hrs by sulforhodamine B assay; type: functional; details: MDA-MB-468, 48 h
Outline: (§1)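 NCI-60 screen, adherent lines: grown in RPMI 1640 with 5% FBS and 2 mM L-glutamine. Seeded at 5,000–40,000 cells/well by doubling time and preincubated 24 h at 37 °C, 5% CO2, with time-zero plates TCA-fixed. Five concentrations (10-fold or half-log) given for 48 h. Fixed with cold TCA (10% final), then SRB-stained and read at A515. GI50 is 50% reduction of net protein increase versus control.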

[2] = tested on: MCF7; assay: Resistance factor, ratio of IC50 for drug-resistant […] human NCI/ADR cells expressing Pgp in absence of vinblastin to IC50 for drug-sensitive human MCF7 cells in presence of 50 nM vinblastin; type: functional
[3] = Cytotoxic activity against Pgp-deficient human MCF7/VP cells expressing MRP1 after 48 hrs by sulforhodamine B assay; type: functional, cell-based
Outline: (§2)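 Cells plated at ~15% confluency and allowed 24 h to attach, then exposed to varying test concentrations for 48 h. Survival by SRB binding, reported as % decrease in binding versus ethanol solvent controls, mean of three wells. For NCI/ADR, exposure with 0 or 50 nM vinblastine; for MCF-7/VP, with 0 or 1 nM vincristine.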

[4] = tested on: NCI/ADR; assay: Reversal of Pgp-mediated multidrug resistance in human NCI/ADR cells assessed as enhancement of cytotoxicity of vinblastine after 48 hrs by sulforhodamine B assay; type: cell-based
Outline: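 NCI/ADR cells plated at ~15% confluency and allowed 24 h to attach. […] Survival by SRB binding, each value the mean of three wells, with ethanol solvent controls. Pgp Antagonism Score = % survival without vinblastine / % survival with vinblastine.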

[5] = tested on: K562; assay: Antitumor activity against human K562 cells after 48 hrs by sulforhodamine B assay; type: functional; details: K562, 48 h
Outline: (§3)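 NCI-60 screen, suspension lines: grown in RPMI 1640 with 5% FBS and 2 mM L-glutamine. Seeded at 5,000–40,000 cells/well and preincubated 24 h at 37 °C, 5% CO2, with time-zero plates fixed. Five concentrations (10-fold or half-log) given for 48 h. Settled cells fixed with 80% TCA (16% final), then SRB-stained and read at 515 nm. GI50 is from the net growth relative to time zero and control.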

[6] = tested on: MOLT-4; assay: Antitumor activity against human MOLT4 cells after 48 hrs by sulforhodamine B assay; type: functional; details: MOLT-4, 48 h; outline: as §3
[7] = tested on: SR; assay: Antitumor activity against human SR cells after 48 hrs by sulforhodamine B assay; type: functional; outline: as §3
[8] = tested on: EKVX; assay: Antitumor activity against human EKVX cells after 48 hrs by sulforhodamine B assay; type: functional; outline: as §1
[9] = tested on: HOP-92; assay: Antitumor activity against human HOP92 cells after 48 hrs by sulforhodamine B assay; type: functional; details: HOP-92, 48 h; outline: as §1
[10] = tested on: NCI-H23; assay: Antitumor activity against human NCI-H23 cells after 48 hrs by sulforhodamine B assay; type: functional; details: NCI-H23, 48 h; outline: as §1
[11] = tested on: NCI-H322M; assay: Antitumor activity against human NCI-H322M cells after 48 hrs by sulforhodamine B assay; type: functional; outline: as §1
[12] = tested on: NCI-H460; assay: Antitumor activity against human NCI-H460 cells after 48 hrs by sulforhodamine B assay; type: functional; details: NCI-H460, 48 h; outline: as §1
[13] = tested on: NCI-H522; assay: Antitumor activity against human NCI-H522 cells after 48 hrs by sulforhodamine B assay; type: functional; details: NCI-H522, 48 h; outline: as §1
[14] = tested on: HCT-116; assay: Antitumor activity against human HCT116 cells after 48 hrs by sulforhodamine B assay; type: functional; details: HCT-116, 48 h; outline: as §1
[15] = tested on: HCT-15; assay: Antitumor activity against human HCT15 cells after 48 hrs by sulforhodamine B assay; type: functional; details: HCT-15, 48 h; outline: as §1
[16] = tested on: SW-620; assay: Antitumor activity against human SW620 cells after 48 hrs by sulforhodamine B assay; type: functional; details: SW-620, 48 h; outline: as §1
[17] = tested on: SF-268; assay: Antitumor activity against human SF268 cells after 48 hrs by sulforhodamine B assay; type: functional; details: SF-268, 48 h; outline: as §1
[18] = tested on: SF-295; assay: Antitumor activity against human SF295 cells after 48 hrs by sulforhodamine B assay; type: functional; details: SF-295, 48 h; outline: as §1
[19] = tested on: SF-539; assay: Antitumor activity against human SF539 cells after 48 hrs by sulforhodamine B assay; type: functional; details: SF-539, 48 h; outline: as §1
[20] = tested on: SNB-19; assay: Antitumor activity against human SNB19 cells after 48 hrs by sulforhodamine B assay; type: functional; details: SNB-19, 48 h; outline: as §1
[21] = tested on: Malme-3M; assay: Antitumor activity against human MALME-3M cells after 48 hrs by sulforhodamine B assay; type: functional; outline: as §1
[22] = tested on: SK-MEL-2; assay: Antitumor activity against human SK-MEL-2 cells after 48 hrs by sulforhodamine B assay; type: functional; details: SK-MEL-2, 48 h; outline: as §1
[23] = tested on: UACC-257; assay: Antitumor activity against human UACC257 cells after 48 hrs by sulforhodamine B assay; type: functional; details: UACC-257, 48 h
Outline: (§4)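 NCI-60 panel lines grown in RPMI 1640 with 5% FBS and 2 mM L-glutamine. Cells plated at 5,000–40,000/well by doubling time, given 24 h before drug, then exposed to five concentrations for 48 h at 37 °C. Time-zero plates fixed with TCA. Cells fixed with TCA, stained with 0.4% SRB, read at 515 nm. GI50 = 50% reduction in net protein increase versus control.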

[24] = tested on: UACC-62; assay: Antitumor activity against human UACC62 cells after 48 hrs by sulforhodamine B assay; type: functional; details: UACC-62, 48 h; outline: as §4
[25] = tested on: OVCAR-3; assay: Antitumor activity against human OVCAR3 cells after 48 hrs by sulforhodamine B assay; type: functional; details: OVCAR-3, 48 h; outline: as §1
[26] = tested on: A498; assay: Antitumor activity against human A498 cells after 48 hrs by sulforhodamine B assay; type: functional; details: A498, 48 h; outline: as §1
[27] = tested on: ACHN; assay: Antitumor activity against human ACHN cells after 48 hrs by sulforhodamine B assay; type: functional; outline: as §1
[28] = tested on: CAKI-1; assay: Antitumor activity against human Caki1 cells after 48 hrs by sulforhodamine B assay; type: functional; details: CAKI-1, 48 h; outline: as §1
[29] = tested on: TK-10; assay: Antitumor activity against human TK10 cells after 48 hrs by sulforhodamine B assay; type: functional; details: TK-10, 48 h; outline: as §4
[30] = tested on: UO-31; assay: Antitumor activity against human UO31 cells after 48 hrs by sulforhodamine B assay; type: functional; details: UO-31, 48 h; outline: as §4
[31] = tested on: PC-3; assay: Antitumor activity against human PC3 cells after 48 hrs by sulforhodamine B assay; type: functional; details: PC-3, 48 h; outline: as §1
[32] = tested on: Hs-578T; assay: Antitumor activity against human Hs578T cells after 48 hrs by sulforhodamine B assay; type: functional; outline: as §1
[33] = tested on: MDA-MB-435; assay: Antitumor activity against human MDA-MB-435 cells after 48 hrs by sulforhodamine B assay; type: functional; details: MDA-MB-435, 48 h; outline: as §1
[34] = tested on: T47D; assay: Antitumor activity against human T47D cells after 48 hrs by sulforhodamine B assay; type: functional; outline: as §4
[35] = Cytotoxic activity against drug-resistant […]-deficient human NCI/ADR cells expressing Pgp after 48 hrs by sulforhodamine B assay; type: functional, cell-based; details: NCI/ADR-RES; outline: as §2
[36] = tested on: MCF7; assay: Resistance factor, ratio of IC50 for Pgp-deficient human MCF7/VP cells expressing MRP1 in absence of vincristine to IC50 for drug sensitive human MCF7 cells in presence of 1 nM vincristine

COc1cc(CCc2cn(Cc3ccccc3)c3nc(N)nc(C)c23)c(OC)c(OC)c1OC
GI50 [1]: 2820 nM | Ratio IC50 [2]: 0.29 | IC50 [3]: 9 µM | Activity [4]: Active | GI50 [5]: 2480 nM | GI50 [6]: 3.96 µM | GI50 [7]: 2350 nM | GI50 [8]: 7.73 µM | GI50 [9]: 1390 nM | GI50 [10]: 3.61 µM | GI50 [11]: 6.92 µM | GI50 [12]: 2810 nM | GI50 [13]: 6.05 µM | GI50 [14]: 3.68 µM | GI50 [15]: 3.2 µM | GI50 [16]: 3.19 µM | GI50 [17]: 4.4 µM | GI50 [18]: 1390 nM | GI50 [19]: 1860 nM | GI50 [20]: 4.68 µM | GI50 [21]: 10.4 µM | GI50 [22]: 5.09 µM | GI50 [23]: 10.4 µM | GI50 [24]: 2130 nM | GI50 [25]: 1200 nM | GI50 [26]: 2250 nM | GI50 [27]: 9.36 µM | GI50 [28]: 2500 nM | GI50 [29]: 7.62 µM | GI50 [30]: 5.37 µM | GI50 [31]: 3.08 µM | GI50 [32]: 2460 nM | GI50 [33]: 340 nM | GI50 [34]: 1690 nM | IC50 [35]: 7 µM | Ratio IC50 [36]: 0.37
